In the library only some 2.3% were active in any assay of this set; here they are far more common.
TRPC6 inh: mouse TRPC6 channel inhibitors, primary screen, cell-based, HEK293, membrane potential dye; Short transient receptor potential channel 6 (Mus musculus), Q61143; ACh-evoked depolarization; hits give low values; B-score at 10 µM; 1.1% of 310,000 active; AID 2553, 2010;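 active means B-score under library mean minus 3 SD, initial fluorescence not abnormally high, positive integrated signal ratio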;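 further: B-score derived from integrated fluorescence ratio over the kinetic read; more negative B-score means stronger inhibition of depolarization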
Target sequence (Q61143 whole entry, looked up): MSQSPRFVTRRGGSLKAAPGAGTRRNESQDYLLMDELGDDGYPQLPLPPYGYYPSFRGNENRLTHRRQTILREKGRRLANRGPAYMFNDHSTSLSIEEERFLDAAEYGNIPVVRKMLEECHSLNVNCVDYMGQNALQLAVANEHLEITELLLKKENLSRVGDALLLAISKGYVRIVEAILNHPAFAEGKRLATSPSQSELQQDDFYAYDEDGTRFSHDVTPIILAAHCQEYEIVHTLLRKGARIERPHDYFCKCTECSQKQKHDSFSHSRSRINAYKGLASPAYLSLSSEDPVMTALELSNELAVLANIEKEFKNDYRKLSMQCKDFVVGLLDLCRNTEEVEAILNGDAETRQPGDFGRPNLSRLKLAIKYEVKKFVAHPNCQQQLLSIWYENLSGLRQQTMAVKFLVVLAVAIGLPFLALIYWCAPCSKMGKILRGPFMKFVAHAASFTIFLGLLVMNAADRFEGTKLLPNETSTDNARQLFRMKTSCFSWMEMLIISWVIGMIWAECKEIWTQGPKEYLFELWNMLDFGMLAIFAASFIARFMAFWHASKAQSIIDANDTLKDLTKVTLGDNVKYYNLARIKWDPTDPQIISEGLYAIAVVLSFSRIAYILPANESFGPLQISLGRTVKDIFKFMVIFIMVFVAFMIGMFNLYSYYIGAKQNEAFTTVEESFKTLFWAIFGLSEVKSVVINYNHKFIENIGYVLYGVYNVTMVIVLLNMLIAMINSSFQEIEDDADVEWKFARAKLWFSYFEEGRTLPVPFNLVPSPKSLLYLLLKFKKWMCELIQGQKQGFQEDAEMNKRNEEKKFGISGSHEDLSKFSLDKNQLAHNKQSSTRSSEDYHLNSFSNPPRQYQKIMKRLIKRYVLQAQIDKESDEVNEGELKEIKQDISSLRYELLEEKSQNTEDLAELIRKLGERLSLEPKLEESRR
TRPC6 activator: mouse TRPC6 channel activators, primary screen, cell-based, HEK293, membrane potential dye | HEK293-TRPC6 membrane potential dye fluorescence; hits give high values | B-score at 10 µM | 0.13% of 310,000 active | AID 2550, 2010;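 active means B-score of the integrated fluorescence ratio above library mean plus 3 SD, and starting fluorescence ratio within library mean plus 5 SD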;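 further: higher score means more depolarization so channel activation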
TRPC4 potent: positive allosteric modulators of TRPC4, primary screen, cell-based, mouse TRPC4beta, HEK293 mu-opioid, Fluo-4 calcium | Short transient receptor potential channel 4 (Mus musculus), Q9QUQ5 | DAMGO EC20, Fluo-4 Ca2+ flux; hits give high values | B-score at 10 µM | 0.42% of 310,000 active | AID 2227, 2009;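 active means B-score of calcium response area above 5 SD of library B-scores, with initial fluorescence ratio within 5 SD of library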;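 further: B-score of integrated fluorescence ratio over time as area under calcium response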
TRPC4 inh: inhibitors of mouse TRPC4 channel, primary screen, Fluo4 calcium, HEK293 TRPC4beta/mu-opioid cells; 0.39% of 300,000 active; DAMGO-evoked Fluo4 calcium flux; hits give low values; B-score at 10 µM; AID 2247, 2010; Short transient receptor potential channel 4 (Mus musculus), Q9QUQ5;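 active means B-score over 3 SD under the library average, no early fluorescence shift, positive overall ratio signal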
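Assay system: HEK293 cells with stable TRPC4beta plus mu-opioid receptor expression. Dosing: single dose. Measured by: Fluo4 Ca2+ flux fluorescence. Also added: DAMGO in two steps, submaximal then maximal. Read-out: B score from integrated Fluo4 fluorescence ratio.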
Yeast superoxide: reduction of superoxide in aged yeast, primary screen, HTS. S. cerevisiae aged cells, superoxide DHE fluorescence; hits give low values. superoxide response (% of plate mean), % at 10 µM. 0.18% of 330,000 active. AID 2690, 2010;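 active means superoxide response under a set limit, about three screen SD below normal, cut at about 65% in these data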;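 further: yeast aged for seven days with compound at 30 °C before DHE staining; 100% = average MFI of all compound-treated wells on the plate with controls excluded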
TRPC4 act: activators of mouse TRPC4 channel, primary screen, Fluo4 calcium, HEK293 TRPC4beta/mu-opioid cells | Fluo4 calcium fluorescence; hits give high values | B-score at 10 µM | 0.49% of 310,000 active | Short transient receptor potential channel 4 (Mus musculus), Q9QUQ5;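 active means B-score above 5 SD of library B-scores, and initial fluorescence ratio not above library mean plus 5 SD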;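 further: positive B-score marks a calcium rise read as TRPC4 activation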
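System: HEK293 cells stably co-expressing mouse TRPC4beta and mu-opioid receptor; Schedule: Fluo4 dye loading 45 min at room temperature, 110 s recording; Detection: Fluo4 fluorescence, kinetic; Evaluation: B-scored integrated calcium fluorescence ratio; Controls: buffer (low) and maximal DAMGO (high).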
Numbers without * were called inactive; i = inactive; . = not tested or not shown.

SMILES | TRPC6 inh | TRPC6 activator | TRPC4 potent | TRPC4 inh | Yeast superoxide | TRPC4 act
Cc1ccccc1C(=O)Nc1c(C(=O)N(CCN(C)C)Cc2ccco2)oc2ccccc12 | i | i | i | -6* | 89.5 | 45*
Cn1c(SCC(N)=O)nnc1-c1cnccn1 | i | i | i | i | 111.5 | i
O=c1ccc(-c2nc3cc(Cl)ccc3n2Cc2ccccc2)c[nH]1 | i | i | 10* | i | 95.4 | i
O=C(c1ccc2c3c(cccc13)CC2)C1CCCN(Cc2cccnc2)C1 (centres undefined) | i | i | i | i | 101.9 | 81*
COc1ccc(/C=N/NC(=O)CCNc2n[nH]c(=O)[nH]c2=O)c(OC)c1 | i | i | i | i | 104.8 | i
CCOc1cccc(CNCCO)c1OCc1ccc(Cl)cc1 | i | i | i | -7* | 99.8 | i
CCCCNC(=O)/C(C#N)=C/c1ccc(F)cc1F | i | i | 27* | i | 88.7 | i
FC(F)Sc1ccc(-n2c(-c3ccc(Cl)cc3)c[n+]3c2CCC3)cc1 | i | i | i | i | 111.1 | i
CCC(C)(C)NC(=O)C(c1ccccc1F)N(Cc1ccco1)C(=O)Cn1nnc2ccccc21 (centres undefined) | i | 44.1* | i | i | 110.0 | i
COc1ccc(-c2csc(NC(=O)Cc3cccc4ccccc34)c2C(=O)O)cc1 | i | i | i | -7* | . | i
CCOc1ccccc1CN1CCNC(=O)C1CC(=O)NCCc1ccccn1 (centres undefined) | i | i | i | i | 107.3 | 88*
Cc1cc(N)c(C)c([N+](=O)[O-])c1C | i | i | i | i | 119.8 | i
COc1ccc(CNC(=O)CN2CCN(C(c3ccccc3)c3ccccc3)CC2)cc1 | i | i | i | i | 103.2 | i
COc1cccc(N2C(=O)C3CCCN3C2c2cccs2)c1 (centres undefined) | i | i | i | i | 85.5 | 43*
COc1ccc2nc(NS(=O)(=O)c3ccc(NC(C)=O)cc3)sc2c1 | i | i | i | -7* | 111.7 | 122*
Cc1cc(C)c(N=C2SCC(=O)N2Cc2ccco2)c(C)c1 | i | i | i | -5* | 96.7 | i
CN(C)c1ccc(N=Nc2ccccc2C(=O)OCC(=O)N(C)C2CCCCC2)cc1 | i | i | 11* | i | 92.7 | i
Cc1oc(-c2ccc(Cl)cc2)nc1CN1CCCC(C(=O)NC2CC2)C1 (centres undefined) | i | i | i | i | 86.5 | i
COC(CNc1nc(SC)nc2sc3c(c12)CCN(C)C3)OC | i | i | i | i | 128.3 | i
Cc1occc1C(=O)N(C)CC1CCCN(CCc2ccccc2F)C1 (centres undefined) | i | i | i | i | 79.8 | i
O=C1CC(N2CCN(c3nc4ccccc4s3)CC2)C(=O)N1c1ccc(F)cc1 (centres undefined) | i | i | 14* | i | 86.1 | i
Cc1nonc1OCCN1CCN(c2ccc([N+](=O)[O-])cc2)CC1 | i | i | i | i | 76.8 | i
CCN(CC)c1ccc2cc(-c3nc4ccccc4[nH]3)c(=O)oc2c1 | i | i | i | i | 107.8 | i
N=C1c2ccccc2CN1NC(=O)CC12CC3CC(CC(C3)C1)C2 | i | i | i | i | 56.4* | i
Cc1cc(OCC(=O)NC2CCCCC2)ccc1Cl | i | i | 27* | i | 102.9 | i
SMILES | TRPC6 inh | TRPC6 activator | TRPC4 potent | TRPC4 inh | Yeast superoxide | TRPC4 act
Cc1ccc(C2N(c3cccc(Cl)c3)C(=O)C3CCCN32)o1 (centres undefined) | i | i | 33* | i | 98.2 | i
CN(c1cccc(NC(=O)c2ccc(N(C)S(=O)(=O)c3ccccc3)cc2)c1)S(C)(=O)=O | i | i | 11* | i | 100.9 | i
Cc1cc(NCCN2CCCCC2)n2c(nc3ccccc32)c1C#N | -8.11* | i | i | i | . | i
CN(C)CC1CCCCC1OC(=O)c1ccc(Br)cc1 (centres undefined) | i | i | i | -6* | 118.3 | i
O=C(CC1C(=O)NCCN1Cc1ccc(-c2ccccc2)cc1)NCC1CC1 (centres undefined) | i | i | i | i | 104.3 | i
CC(=O)c1cccc(NC(=O)CC2Oc3ccc(C)cc3NC2=O)c1 (centres undefined) | i | i | i | i | 98.6 | i
Oc1cccc(/C=N/N(Cc2ccccc2)c2ccccc2)c1 | i | i | i | i | 93.3 | i
CC(NC(=O)CCNS(=O)(=O)c1ccccc1)c1ccccc1 (centres undefined) | i | i | i | i | 90.0 | i
CCCc1cc(=O)oc2cc(C)cc(OCC(=O)NCc3ccccn3)c12 | i | i | i | i | 94.1 | i
CC(=O)Nc1sc2c(c1C(N)=O)CCCC2 | i | i | i | i | 103.3 | i
CCOC(=O)c1ccc(N2CCOCC2)c(NC(=O)COCC(=O)O)c1 | i | i | i | i | 108.5 | i
CCOC(=O)C(=NC1CCS(=O)(=O)C1)NNc1ccccc1Cl (centres undefined) | i | i | 47* | i | 106.5 | i
CCCC1(c2ccccc2)NC(=O)N(CC(=O)c2[nH]c(C)c(C(=O)OCC)c2C)C1=O (centres undefined) | i | i | 15* | i | 100.1 | i
Cc1cc(=O)n2nc(N3CCCC(C(=O)NCCCN4CC(C)CC(C)C4)C3)sc2n1 (centres undefined) | i | i | i | i | 100.7 | 47*
O=C1c2ccc(Oc3ccc4c(c3)C(=O)N(CCCO)C4=O)cc2C(=O)N1CCCO | i | i | i | i | 109.1 | 71*
Cc1ccc(CNC(=O)C2CCCN(Cc3cnn(-c4ccccc4)c3-n3cccc3)C2)cc1 (centres undefined) | i | i | i | i | 91.1 | 95*
O=C(Nc1ccnn1C1CCN(CCCC2CCCC2)CC1)c1ccccc1Cl | i | i | i | -8* | 97.2 | i
CCCCN1C(=O)C(=Nc2cccc3cnccc23)c2ccccc21 | i | i | 20* | i | 135.0 | i
